Screening data: PubChem BioAssay, several laboratories
Most compounds without a hit are left out; they make up all but 12% or so of the library.
Lmaj promast: Leishmania major promastigote growth inhibition. 200,000 compounds, 9% hits. Leishmania major promastigotes, resazurin fluorescence viability. AID 1063. inhibition, % at 10 µM; in the data active means inhibition above about 50%;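 further: promastigotes grown with compound for 44 hours at 28 °C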
WT yeast gro inh: growth inhibition of WT yeast, mitochondrial fusion screen; mitochondrial fusion phenotypic screen, WT strain; inhibition, % at 10 µM; 190,000 compounds, 2.1% hits; AID 1362; in the data active means inhibition above about 58%; tested in S. cerevisiae
ABCG2 inh: inhibitors of human ABCG2 transporter, ABCB1 counter-screen; 190,000 compounds, 0.1% hits; Q9UNQ0; inhibition, % at 6.6 µM; IgMXP3 cells, JC-1 efflux, flow cytometry;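 active means inhibition above 80%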;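 further: 0% = DMSO and 100% = nicardipine control wells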
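Test system: ABCG2 IgMXP3 and barcoded ABCB1 CCRF-Adr cell mix; Schedule: cells with compound and JC-1, 10 min at 25 °C, rotating, no wash; Technique: flow cytometry of retained JC-1 fluorescence; Measure: % inhibition of efflux relative to nicardipine and DMSO; Controls: nicardipine high and DMSO low controls.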
RAM inhibit: yeast RAM network inhibition | S. cerevisiae dse1pr::URA3 reporter, 5-FOA growth OD615, 2 d; analog-sensitive cbk1-as2 kinase mutant strain | inhibition, % at 50 µM | 190,000 compounds, 1.8% hits;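 active means inhibition above a set limit, 3 SD over mean compound inhibition, cut at about 8.4% in these data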;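 further: 0% = DMSO-only wells with no growth and 100% = 10 µM 1-NA-PP1 full growth; inhibition rescues growth on 5-FOA so higher OD means more RAM inhibition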
ABCB1 block: human ABCB1 inhibition, ABCG2 as counter-screen. P08183. CCRF-Adr cells, JC-1 efflux, flow cytometry. inhibition, % at 6.6 µM. 190,000 compounds, 0.067% hits; in the data active means inhibition above about 40%;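 further: 0% = vehicle and 100% = reference inhibitor; higher value means more JC-1 retained so stronger ABCB1 efflux block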
* marks the source's active call; other numbers are inactive results.

SMILES | Lmaj promast | WT yeast gro inh | ABCG2 inh | RAM inhibit | ABCB1 block
CCOC(=O)C1=C(Cc2ccc(Cl)cc2)C(=O)c2ccccc2C1=O | 91.2* | 14.3 | -2.6 | 6.8 | 0.5
O=C(COc1ccccc1)Nc1ccccc1N1CCN(c2ccccc2)CC1 | -4.0 | -8.6 | 25.8 | 1.2 | 0.8
COc1ccccc1C(=O)ON=C1c2ccccc2-c2ccccc21 | 50.8* | 51.9 | -7.0 | 7.6 | -2.4
CCCCN(C)CCC(=O)Nc1ccc(C)cc1 | 90.0* | -4.8 | 1.8 | 0.3 | 0.2
O=C(O)c1ccc(N2Cc3ccccc3C2)cc1O | -7.8 | -24.3 | -1.4 | 3.1 | -0.8
O/N=C/c1cc(Cl)ccc1OCc1cccc2ccccc12 | 3.2 | 96.8* | 15.9 | 3.2 | 0.0
CCOC(=O)C1(CCOc2ccccc2)CCN(Cc2cnc(C)s2)CC1 | 78.9* | -0.7 | 3.1 | 0.4 | 1.7
Cc1cccc(NC(=S)NC2CC3CCCC(C2)N3Cc2ccccc2)c1C (centres undefined) | 86.8* | -3.2 | -0.3 | -1.2 | 0.0
Cc1cccc2[nH]c(CN(C)C(=O)CC3C(=O)NCCN3CC(C)(C)C)nc12 (centres undefined) | -0.7 | -0.1 | 10.6 | 0.4 | 2.1
Cc1ccc(NC(=O)c2cc(S(=O)(=O)N3CCOCC3)c(Br)s2)cc1 | -0.9 | 26.6 | 2.6 | 5.0 | 0.2
Cc1ccc(C)c(OCCCNC2CCCC2)c1C | 97.2* | 12.1 | -0.2 | 0.9 | 0.0
Cc1ccccc1OCC(=O)Nc1ccccc1-c1ccccc1NC(=O)COc1ccccc1C | 32.0 | 10.6 | -3.0 | 9.4* | 7.2
Cc1ccccc1C(=O)NC(CC(C)C)C(=O)OCC(=O)c1c(N)n(C)c(=O)n(C)c1=O (centres undefined) | -7.4 | 9.9 | 4.4 | 1.7 | 0.0
COc1ccc(NC(=O)CN2CCN(c3ccccc3F)CC2)cc1 | -4.9 | -13.6 | 18.4 | 0.0 | 1.4
COc1ccc(F)cc1C(=O)C1CCCN(Cc2cccn2-c2ccccn2)C1 (centres undefined) | 62.9* | 15.7 | 4.4 | -1.5 | 3.8
COc1ccc2cc3cc(C(=O)Nc4ccc5c(c4)OCCO5)oc3nc2c1 | 99.7* | -10.7 | -2.4 | 3.6 | -2.4
CSc1ncc(CN2CCN(CCC(C)C)C(CCO)C2)cn1 (centres undefined) | 0.8 | -13.3 | 0.5 | 0.0 | 0.2
N#Cc1ccsc1NC(=O)CN1CCN(S(=O)(=O)c2ccc3ccccc3c2)CC1 | 64.6* | 6.4 | 9.9 | 1.4 | 3.9
CCOCCCNC(=O)/C(C#N)=C/c1cc(OC)c(O)c([N+](=O)[O-])c1 | 0.4 | -4.8 | 1.5 | 0.8 | 0.2
CSc1nc(Sc2cccc(Cl)c2)c2ccccc2n1 | -4.3 | 58.5* | 4.6 | 8.2 | 0.6
COc1ccc(C)cc1-n1nnnc1SCC(=O)Nc1cc(C)on1 | -0.8 | -23.8 | 0.1 | 4.1 | 0.0
Cc1ccc(C)c(NC(=S)N2CCC(N(C)CC3CCCO3)CC2)c1 (centres undefined) | 90.9* | -4.6 | 13.0 | 0.2 | 0.2
Cc1ccc(S(=O)(=O)CCC(=O)N2CCN(c3ccc(Cl)cc3)CC2)cc1 | 3.5 | 19.3 | 0.0 | -0.7 | 0.3
CCN(CC)c1ccc2cc(S(=O)(=O)c3ccc(C)cc3)c(=O)oc2c1 | 95.7* | 23.9 | -15.6 | 3.4 | -0.7
Cc1ccc(C(=O)N/N=C\c2cccs2)cn1 | 0.4 | 5.7 | 15.2 | -0.8 | -0.1
SMILES | Lmaj promast | WT yeast gro inh | ABCG2 inh | RAM inhibit | ABCB1 block
CCOC(=O)c1c(NC(=O)CN2CCN(C(=O)c3ccco3)CC2)sc2c1CCCC2 | 52.2* | 65.6* | 9.9 | 0.4 | 3.1
O=C(Cc1ccccc1[N+](=O)[O-])N1CCc2ccccc2C1 | -3.1 | -2.6 | 1.6 | 1.5 | 0.8
CCCCN1C(=O)/C(=c2\sc3nc(=O)c(-c4ccccc4)nn3c2=O)c2ccccc21 | -11.4 | 6.4 | 1.2 | 1.9 | -0.1
COc1ccccc1N1CCN(Cc2ccc(O)c3ncccc23)CC1 | 100.5* | 14.3 | 8.5 | 0.5 | 1.4
Cc1ccc(C2CC(c3ccccc3)=NN2c2ccccc2)o1 (centres undefined) | 99.8* | 53.8 | 7.3 | 2.6 | 0.4
CC1CN(Cc2nnc(-c3ccccc3)o2)CC(C)O1 (centres undefined) | -1.6 | 4.4 | 3.1 | 1.4 | 0.2
O=C1c2cccc3cccc(c23)C(=O)N1CCc1ccccc1 | 3.5 | 7.3 | 38.1 | 1.9 | 5.8
CCOc1ccccc1OCCCCN1CCCC1 | 17.0 | -15.4 | 2.9 | 0.9 | 1.1
CC(C)C1N(C(=O)CN2CCCCC2)CCN1S(=O)(=O)c1ccccc1 (centres undefined) | 4.6 | 17.3 | 4.9 | -1.4 | 0.4
